Assay results: ChEMBL document CHEMBL1125824, “New pepstatin analogues: synthesis and pepsin inhibition” (J Med Chem, 1991)

Tests used:
Pepsin A [1] = biological target: T1, Pepsin A (Sus scrofa, UniProt P00791); assay: Compound was measured for the apparent inhibition constant at pepsin
Outline: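 Apparent Ki from the pepsin–hemoglobin assay: pH 2.0 KCl–HCl buffer, 30 min total at 37 °C, perchloric acid quench, A280 of supernatant minus blank. IC50 came from % inhibition vs log [inhibitor], four replicates at ≥5 concentrations. Ki(app) was calculated as IC50 − 0.5[E]0, where [E]0 is the enzyme concentration.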

Pepsin A [2] = biological target: T1, Pepsin A; assay: Compound was measured for the inhibition of pepsin hydrolysis of hemoglobin.
Outline: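 Porcine pepsin acting on hemoglobin substrate (0.5% solution) with inhibitor in 0.02 M KCl–HCl, pH 2.0. Substrate and inhibitor were preincubated 3 min at 37 °C, then enzyme was added for 27 min at 37 °C. The reaction was quenched with 1.5 M perchloric acid, protein was spun out, and A280 was read minus a no-enzyme blank. Four replicates at ≥5 concentrations; IC50 from % inhibition vs log concentration.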

T1 sequence (P00791 whole entry): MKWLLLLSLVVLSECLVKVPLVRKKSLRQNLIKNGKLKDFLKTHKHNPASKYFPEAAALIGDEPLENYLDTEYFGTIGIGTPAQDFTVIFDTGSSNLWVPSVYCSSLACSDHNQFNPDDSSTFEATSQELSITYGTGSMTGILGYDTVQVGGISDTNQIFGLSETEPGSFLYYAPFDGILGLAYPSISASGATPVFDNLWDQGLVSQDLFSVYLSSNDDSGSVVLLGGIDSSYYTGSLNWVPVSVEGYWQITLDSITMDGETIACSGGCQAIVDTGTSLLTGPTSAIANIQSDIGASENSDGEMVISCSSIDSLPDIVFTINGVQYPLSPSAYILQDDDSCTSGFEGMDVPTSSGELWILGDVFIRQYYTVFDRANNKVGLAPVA

| SMILES | Ki (Pepsin A [1]) | IC50 (Pepsin A [2]) |
| --- | --- | --- |
| CC(C)[C@H](NC(=O)OCc1ccccc1)C(=O)N[C@H](C(=O)NC(c1ccc(O)cc1)C(O)CC(=O)O)C(C)C (stereo partly specified) | 1130 µM | 1130 µM |
| CC(C)CC(NC(=O)[C@@H](NC(=O)[C@H](NC(=O)OCc1ccccc1)C(C)C)C(C)C)C(O)CC(=O)O (stereo partly specified) | 39.4 µM | 39.4 µM |
| CCCCC(NC(=O)[C@@H](NC(=O)[C@H](NC(=O)OCc1ccccc1)C(C)C)C(C)C)C(O)CC(=O)O (stereo partly specified) | 17.7 µM | 17.7 µM |
| CC(C)[C@H](NC(=O)[C@H](NC(=O)OCc1ccccc1)C(C)C)C(=O)NC(c1ccc(O)cc1)C(O)CC(=O)O (stereo partly specified) | 1540 µM | 1540 µM |
| CC(C)[C@H](NC(=O)[C@H](NC(=O)OCc1ccccc1)C(C)C)C(=O)NC(c1ccccc1)C(O)CC(=O)O (stereo partly specified) | 346 µM | 346 µM |

Stronger by IC50 (Pepsin A [2]), values ahead:

| Ki (Pepsin A [1]) | IC50 (Pepsin A [2]) | SMILES |
| --- | --- | --- |
| 0.41 µM | 0.42 µM | CC(C)[C@H](NC(=O)OCc1ccccc1)C(=O)N[C@H](C(=O)NC(c1ccccc1)C(O)CC(=O)O)C(C)C (stereo partly specified) |
| 0.19 µM | 0.2 µM | CC(C)CC(NC(=O)[C@@H](NC(=O)[C@@H](NC(=O)OCc1ccccc1)C(C)C)C(C)C)C(O)CC(=O)O (stereo partly specified) |
| – | 0.01 µM | CCCCC(NC(=O)[C@@H](NC(=O)[C@@H](NC(=O)OCc1ccccc1)C(C)C)C(C)C)C(O)CC(=O)O (stereo partly specified) |
| – | 0.007 µM | CC(C)CC(=O)N[C@H](C(=O)N[C@H](C(=O)N[C@@H](CC(C)C)[C@@H](O)CC(=O)N[C@@H](C)C(=O)N[C@@H](CC(C)C)[C@@H](O)CC(=O)O)C(C)C)C(C)C [PEPSTATIN] |
